# Screening data from PubChem BioAssay.
# HTRA1 inhibitor = HTRA1 (human) protease inhibition; inhibition, % at 5.96 µM; 340,000 compounds, 0.5% hits; recombinant HTRA1, FP-rhodamine activity-based probe, fluorescence polarization; AID 504803; Q92743; in the data active = inhibition above about 36%;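 also: 0% = enzyme with DMSO and 100% = wells lacking enzyme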
# SIAE primary = blocks human sialic acid acetylesterase; inhibition, % at 9.66 µM; SIAE FP-Rh probe binding, fluorescence polarization; AID 1053197; 370,000 compounds, 0.69% hits; Q9HAT2;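 active = inhibition above a cutoff: mean of compounds within the control limits plus 3 SD of those, cut at about 17% in these data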;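 also: 0% = plate median of compound wells and 100% = probe without SIAE protein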
# Target sequence (Q9HAT2 whole entry, looked up): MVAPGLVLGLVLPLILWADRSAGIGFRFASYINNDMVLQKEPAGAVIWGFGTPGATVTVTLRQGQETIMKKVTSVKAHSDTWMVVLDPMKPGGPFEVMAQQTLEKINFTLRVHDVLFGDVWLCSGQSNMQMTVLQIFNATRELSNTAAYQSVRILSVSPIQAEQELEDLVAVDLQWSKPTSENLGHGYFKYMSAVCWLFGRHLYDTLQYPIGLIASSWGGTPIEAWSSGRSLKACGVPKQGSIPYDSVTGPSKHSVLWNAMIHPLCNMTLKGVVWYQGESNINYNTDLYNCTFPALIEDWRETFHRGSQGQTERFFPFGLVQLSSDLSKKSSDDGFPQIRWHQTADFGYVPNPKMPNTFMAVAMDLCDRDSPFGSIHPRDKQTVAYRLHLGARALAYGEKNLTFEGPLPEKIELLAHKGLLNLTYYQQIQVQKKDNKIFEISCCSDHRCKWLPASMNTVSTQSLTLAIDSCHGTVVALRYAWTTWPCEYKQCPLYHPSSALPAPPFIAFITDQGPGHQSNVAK
# TCR CD3 inh = inhibitors of human TCR-CD3 interaction. TAMRA-labeled TCR probe fluorescence, biochemical. inhibition, % at 9.4 µM. 360,000 compounds, 0.37% hits; in the data active = inhibition above about 19%;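 also: recombinant mutant TCR 2C K166C tagged with TAMRA read by polarization; 0% = receptor in buffer alone and 100% = receptor with positive control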
# mABHD4 FP = inhibitors of mouse ABHD4; purified mABHD4, FP-Rh probe fluorescence polarization; inhibition, % at 8.92 µM; 370,000 compounds, 0.54% hits; AID 720543;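 active = inhibition exceeding the mean over every tested compound plus 3 SD, cut at about 30% in these data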;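 also: 0% = plate median of compound wells and 100% = S159A mutant with DMSO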
#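 Assay system: mABHD4 protein; medium: HEPES pH 7.0, NaCl, Pluronic buffer; dosing: 8.92 µM, single dose; schedule: 45 min + 60 min at 25 °C; signal: FP readout, ex 525 nm / em 598 nm; read-out: normalized percent inhibition of probe labeling; repeats: single replicate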
# rCAG binder = r(CAG) repeat RNA binding; AID 651821; 370,000 compounds, 1.3% hits; inhibition, % at 3 µM; TO-PRO-1 dye displacement fluorescence;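 active = inhibition above the plate cutoff, the mean of all test compounds on that plate plus 3 SD, cut at about 35% in these data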;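 also: 0% = DMSO alone and 100% = 100 µM mitoxantrone as full dye displacement; higher means more dye released from RNA so lower well fluorescence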
# rCAG bind conf = r(CAG) RNA repeat binding, confirmation | shares compounds with rCAG binder | inhibition, % at 3 µM | TO-PRO-1 dye displacement fluorescence | 4,300 compounds, 70% hits;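 active = inhibition above a per-plate cutoff, the mean inhibition of sample wells plus 3 SD, cut at about 35% in these data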;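 also: loss of TO-PRO-1 fluorescence as compound displaces dye from 1x1 AA loop RNA; 0% = DMSO only wells and 100% = 100 µM mitoxantrone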
# dCAG dye counter = disrupts DNA CAG TO-PRO-1 complex, flagging rCAG hits; shares compounds with rCAG binder; d(CAG) DNA oligo TO-PRO-1 dye displacement, fluorescence; inhibition, % at 3 µM; 4,300 compounds, 94% hits;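 active = inhibition above its plate's cutoff, the mean test-well inhibition plus 3 SD, cut at about 4.8% in these data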;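 also: 0% = DNA dye mix with DMSO and 100% = 100 µM mitoxantrone; hits displace the dye from DNA and so lower well fluorescence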
# Numbers without * were called inactive; nt = not tested or not shown. A selection: hits, their analogues and other compounds. The true share with any hit is near 2.5%.
SMILES,HTRA1 inhibitor,SIAE primary,TCR CD3 inh,mABHD4 FP,rCAG binder,rCAG bind conf,dCAG dye counter
CCOC1(c2ccccc2)OC(=O)c2ccccc21 (stereo unspecified),2.5,5.0,-2.4,0.0,-3.8,nt,nt
O=C(COc1ccc2c(-c3ccccc3)cc(=O)oc2c1)N[C@@H](Cc1c[nH]c2ccc(O)cc12)C(=O)O,-6.9,8.3,-4.9,-0.2,36.7*,39.2*,12.9*
COc1ccc(-c2cc(C(F)(F)F)c3c(n2)sc2c(O)cc(=O)[nH]c23)c(OC)c1,-58.7,-2.3,-11.5,-26.4,42.2*,41.7*,14.4*
O=C(COC(=O)CCCN=C1NS(=O)(=O)c2ccccc21)NNC(=O)c1ccccc1,0.9,1.3,-6.4,-0.6,-0.7,nt,nt
CCn1c2ccccc2c2cc(/C=N/NC(=O)c3cc(O)cc(O)c3)ccc21,-40.0,-73.8,-2.7,-61.6,37.5*,37.0*,21.3*
COc1ccc([C@@H]2CC=C(C(=O)O)[C@H](c3cccc(Cl)c3)N2S(=O)(=O)c2ccc(C)cc2)cc1OC,-3.4,-3.4,3.4,10.3,38.9*,28.8,7.0*
Cc1ccc(S(=O)(=O)Nc2cc(C(=O)Nc3cc(C)cc(C)c3)ccc2Cl)cc1,-58.8,-36.5,2.9,-60.3,36.2*,42.4*,9.8*
CCn1c(N)c(C(=O)NCC2CCCO2)sc1=S (stereo unspecified),7.5,1.0,1.5,3.8,-1.2,nt,nt
CCN(CC)C(=O)Oc1ccccc1NC(C)=O,3.5,-5.1,2.9,2.8,-1.6,nt,nt
N#C/C(=C(/O)COC(=O)CCc1ccc(S(=O)(=O)N2CCOCC2)cc1)c1nc2ccccc2[nH]1,23.4,11.6,1.4,16.4,20.9,nt,nt
Cc1ccc2sc(NNC(=O)C3=COCCO3)nc2c1C,12.8,7.8,3.9,-3.3,51.0*,14.3,5.8*
COCCN(CCOC)C(=O)CSc1ccc(S(=O)(=O)N2CCN(C)CC2)cn1,3.2,0.5,1.3,0.6,3.0,nt,nt
CCOc1ccc2nc(NC(=O)CSc3nc(-c4ccccc4)c(C#N)c(=O)[nH]3)sc2c1,-88.8,-16.6,-1.6,-54.3,82.9*,88.2*,68.9*
COc1ccc(OC)c(/C=C2\SC(=S)N(NS(=O)(=O)c3ccccc3)C2=O)c1,-28.3,1.3,-1.6,-9.8,86.8*,66.5*,29.9*
COc1ccc(/C=N/N2C(C)CCCC2C)cc1O (stereo unspecified),9.9,7.1,-2.0,0.1,-0.7,nt,nt
O=C(Nc1cccnc1)C1CC(c2ccc(Cl)c(Cl)c2)=NO1 (stereo unspecified),-6.2,1.7,-5.6,1.2,-0.4,nt,nt
Cc1ccc(-c2nn(CC(=O)NCc3ccccn3)c(=O)c3ccccc23)cc1S(=O)(=O)N(C)C,nt,3.0,0.6,-5.6,-1.7,nt,nt
COc1ccc2c(c1)Cc1cc(NC(=O)c3ccccc3-c3ccccc3C(=O)O)ccc1-2,-5.8,-2.4,-1.1,22.9,63.3*,65.7*,28.3*
COc1cc(-c2nc(-c3ccccc3)c(-c3cccs3)[nH]2)cc(OC)c1OC,7.7,11.7,6.4,1.1,6.6,nt,nt
COc1ccccc1-n1c(SCC(=O)c2ccc(O)cc2O)nc2cc([N+](=O)[O-])ccc21,-50.3,-62.8,1.5,-61.2,49.4*,46.8*,22.3*
CCOc1ccc2nc(NS(=O)(=O)c3ccc4c(c3)n(C)c(=O)n4C)sc2c1,-2.1,3.8,4.3,14.0,44.1*,25.9,8.3*
CCN(c1ccccc1C)S(=O)(=O)c1nnc(NC(=O)c2ccco2)s1,-12.4,-4.5,2.0,-6.6,41.0*,26.4,6.9*
Cc1ccc(N2CC(C(=O)Nc3ccc(S(=O)(=O)Nc4nccs4)cc3)CC2=O)cc1 (stereo unspecified),3.0,-5.2,-3.3,-3.1,36.0*,27.0,6.7*
C=CCOc1ccc(CNn2cn[nH]c2=S)cc1OC,-1.2,8.7,-5.5,4.3,2.7,nt,nt
O=C(NCCO)c1ccc2c3n(nc2c1)-c1ccccc1CO3,-0.9,2.3,-10.5,3.5,-1.8,nt,nt
SMILES,HTRA1 inhibitor,SIAE primary,TCR CD3 inh,mABHD4 FP,rCAG binder,rCAG bind conf,dCAG dye counter
Cc1oc(-c2ccccc2)cc1C(=O)Nc1cccc(/C=C\C(=O)O)c1,-34.5,-19.4,1.4,-33.2,40.5*,28.7,5.7*
Cc1ccc(C(=O)Nc2ccccc2C(=O)NC(Cc2c[nH]c3ccccc23)C(=O)O)cc1 (stereo unspecified),-36.1,-12.0,-4.2,5.1,61.0*,62.5*,24.1*
Cc1cccc(NC(=O)CCC(=O)N/N=C/c2ccncc2)c1,5.5,-1.3,-3.5,2.5,1.1,nt,nt
Cc1ccc(OC(C)C(=O)Nc2ccc(S(=O)(=O)Nc3nccs3)cc2)cc1 (stereo unspecified),-8.2,-7.9,6.9,8.7,37.6*,22.7,6.5*
COc1cc(Cl)c(C)cc1NC(=O)CSc1sc2c(O)cc(=O)[nH]c2c1C#N,-2.8,-6.7,-2.8,-4.5,48.6*,55.4*,30.3*
Cc1ccc(CSC2=NCCN2C(=O)C(C)Oc2ccccc2)cc1 (stereo unspecified),0.9,2.4,7.5,-0.6,4.8,nt,nt
O=C(OCc1ccc([N+](=O)[O-])cc1)c1cc2ccccc2oc1=O,-1.8,0.0,-3.3,-1.8,-0.9,nt,nt
Cc1ccc(N2C(N)=C(C#N)C(c3cccnc3)C3=C2CCCC3=O)cc1 (stereo unspecified),14.3,7.3,-4.1,11.5,9.5,nt,nt
Cc1c(C)n(Cc2ccc(-c3ccccc3C(=O)O)cc2)c2ccc(C(=O)N[C@@H](C)c3ccc([N+](=O)[O-])cc3)cc12,nt,-9.5,nt,8.7,73.5*,74.4*,34.8*
O=C(CC1S/C(=N/N=C/c2ccco2)NC1=O)Nc1ccccc1 (stereo unspecified),-2.2,1.2,5.5,5.4,7.7,nt,nt
COc1ccccc1CNC(=O)CN1CCC(NC(=O)c2ccccc2F)CC1,6.5,-6.8,-5.5,2.5,-2.5,nt,nt
COc1ccccc1C(=O)Nc1ccnn1C1CCN(Cc2csc(C(C)=O)c2)CC1,-0.9,-4.5,4.3,0.9,-4.8,nt,nt
C=CCN1C(=O)/C(=C\C(C)=C\c2ccccc2)SC1=S,-14.7,-2.6,-0.6,1.0,1.3,nt,nt
O=C(N/N=C/c1ccc([N+](=O)[O-])o1)c1cc(-c2cccc(Br)c2)nc2ccccc12,35.3,7.6,4.6,10.5,42.7*,46.8*,29.3*
CN=c1scc(C)n1/N=C/c1cc(Br)c(O)c(Br)c1,14.2,9.5,-3.3,28.7,5.0,nt,nt
COc1cccc(-c2nc(-c3ccccc3)c(-c3ccccc3)[nH]2)c1OCC(=O)O,-4.7,5.4,1.6,10.2,64.3*,61.4*,19.4*
CCCc1cc(=O)[nH]c(SCC(=O)Nc2sc3c(c2C#N)CCC(C)C3)n1 (stereo unspecified),-42.8,-6.2,3.7,4.4,66.2*,52.7*,19.9*
COC(=O)C1=C(C)N(Cc2ccc(Cl)cc2)C(=S)NC1c1cccc(F)c1 (stereo unspecified),nt,-2.8,-2.5,-4.9,2.9,nt,nt
CC(C)c1ccc(/C=N/n2c(COc3ccccc3)n[nH]c2=S)cc1,-18.1,3.6,-3.2,-16.4,36.2*,47.5*,11.4*
O=C(Nc1cc(S(=O)(=O)Nc2ccccc2Cl)ccc1O)c1cc2c(s1)CCCC2,-3.6,-15.9,6.5,-5.3,47.8*,66.9*,25.8*
CCOC(=O)N1CCN(C(=O)c2ccccc2-c2ccccc2)CC1,1.1,2.2,-5.0,-19.0,-0.5,nt,nt
